The test system of experiment [1] is Plasmodium falciparum. As to the kind of experiment: Antimalarial activity against early trophozoite-stage Plasmodium falciparum 3D7 infected in erythrocyte assessed as reduction in parasite hemoglobin content at 5 times IC50 after 8 hrs. The format is functional.
Experiment [2] has as its system Plasmodium falciparum. As to the kind of experiment: Antimalarial activity against early trophozoite-stage Plasmodium falciparum 3D7 infected in erythrocyte assessed as reduction in parasite hemoglobin content at 5 times IC50 after 8 hrs in presence of 40 uM protease inhibitor ALLN. In kind it is functional, organism-based.
In experiment [3] the test system is Plasmodium falciparum. Description: Antimalarial activity against Plasmodium falciparum 3D7 infected in erythrocyte assessed as increase in vesicle content after 8 hrs by immunofluorescence microscopy. In kind it is functional, organism-based. A digest of the protocol:
(§1)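 Cultures left untreated or given quinoline for 8 h, then parasites freed by saponin lysis, fixed on polylysine-coated coverslips with paraformaldehyde and glutaraldehyde, permeabilized in Triton X-100, and stained with rabbit anti-Hb antiserum and TRITC-conjugated goat anti-rabbit antibody. Hb transport vesicles counted by fluorescence microscopy in 100 randomly chosen parasites per sample; mean per parasite ± SEM.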

Experiment [4] deals with Plasmodium falciparum. As to the kind of experiment: Antimalarial activity against schizont-stage Plasmodium falciparum 3D7 infected in erythrocyte assessed as inhibition of horseradish peroxidase(HRP) uptake after 10 hrs by colorimetric peroxidase assay. In kind it is functional, organism-based. A digest of the protocol:
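Erythrocytes preloaded with HRP by hypotonic lysis, then infected by incubation with enriched schizont-infected cells. Parasites exposed to quinolines for 10 h, released with saponin, washed, and lysed in Triton X-100. HRP measured colorimetrically with O-phenylenediamine at 450 nm. Significance vs control taken at P < 0.05.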

The subject of experiment [5] is Plasmodium falciparum. Description: Antimalarial activity against early trophozoite-stage Plasmodium falciparum 3D7 infected in erythrocyte assessed as reduction in parasite hemoglobin content at 5 times IC50 after 8 hrs in presence of 40 uM protease inhibitor E64. The format is functional, organism-based.
In experiment [6] the test system is Plasmodium falciparum. Description: Antimalarial activity against Plasmodium falciparum 3D7 infected in erythrocyte assessed as reduction in endocytic vesicle content after 8 hrs by immunofluorescence microscopy. The format is functional, organism-based. A digest of the protocol: as §1

Calls of active or inactive are those of the source. No cut-off for these calls is given here.

Turning to `CCN(CC)CCCC(C)Nc1ccnc2cc(Cl)ccc12` (stereo not given), the inhibition entry in the experiment on Plasmodium falciparum [1], in the experiment on Plasmodium falciparum [2], with Plasmodium falciparum [4] and with Plasmodium falciparum [5] was “inactive” throughout. In addition, the inhibition result in the experiment on Plasmodium falciparum [3] is “Active”.

Regarding `CCN(CC)Cc1cc(Nc2ccnc3cc(Cl)ccc23)ccc1O`, the inhibition result with Plasmodium falciparum [1], in the experiment on Plasmodium falciparum [2], in the experiment with Plasmodium falciparum [4] and in the experiment on Plasmodium falciparum [5] was “inactive” each time. Also, the inhibition result with Plasmodium falciparum [3] is “Active”.

On to `CCCCN(CCCC)CCC(O)c1cc2c(Cl)cc(Cl)cc2c2cc(C(F)(F)F)ccc12` (stereo not given) [HALOFANTRINE], for which the “inhibition (INH)” value in the experiment on Plasmodium falciparum [1] stood at 64%. In addition, the inhibition result in the experiment on Plasmodium falciparum [2], in the experiment with Plasmodium falciparum [6], in the experiment on Plasmodium falciparum [4] and with Plasmodium falciparum [5] was “Active” each time.

`OC(c1cc(C(F)(F)F)nc2c(C(F)(F)F)cccc12)C1CCCCN1` (stereo not given) [MEFLOQUINE]: in the experiment on Plasmodium falciparum [1], the “inhibition (INH)” value worked out at 83%. Further, the inhibition entry with Plasmodium falciparum [2] and in the experiment with Plasmodium falciparum [5] was “inactive” in each case. For the same compound, the inhibition entry with Plasmodium falciparum [6] and in the experiment with Plasmodium falciparum [4] was “Active” in each case.

Consider `C=C[C@H]1CN2CC[C@H]1C[C@H]2[C@H](O)c1ccnc2ccc(OC)cc12` [QUININE], for which, in the experiment with Plasmodium falciparum [1], the “inhibition (INH)” value is reported as 84%. The inhibition result in the experiment on Plasmodium falciparum [2], in the experiment on Plasmodium falciparum [6], with Plasmodium falciparum [4] and in the experiment on Plasmodium falciparum [5] was “Active” each time.

Source of the values: ChEMBL document CHEMBL1255338, “Differential effects of quinoline antimalarials on endocytosis in Plasmodium falciparum” (2008).
